These results are taken from ChEMBL document CHEMBL3407380, “Structure-based design of phthalimide derivatives as potential cyclooxygenase-2 (COX-2) inhibitors: anti-inflammatory and analgesic activities” (Eur J Med Chem, 2015).

As usually defined, the IC50 is the concentration at which inhibition is half-maximal. One may read the ED50 as the midpoint of the dose-response relation.

Assay [1] addresses T1, Prostaglandin G/H synthase 1 (Ovis aries, UniProt P05979).
T1 sequence (P05979 whole entry): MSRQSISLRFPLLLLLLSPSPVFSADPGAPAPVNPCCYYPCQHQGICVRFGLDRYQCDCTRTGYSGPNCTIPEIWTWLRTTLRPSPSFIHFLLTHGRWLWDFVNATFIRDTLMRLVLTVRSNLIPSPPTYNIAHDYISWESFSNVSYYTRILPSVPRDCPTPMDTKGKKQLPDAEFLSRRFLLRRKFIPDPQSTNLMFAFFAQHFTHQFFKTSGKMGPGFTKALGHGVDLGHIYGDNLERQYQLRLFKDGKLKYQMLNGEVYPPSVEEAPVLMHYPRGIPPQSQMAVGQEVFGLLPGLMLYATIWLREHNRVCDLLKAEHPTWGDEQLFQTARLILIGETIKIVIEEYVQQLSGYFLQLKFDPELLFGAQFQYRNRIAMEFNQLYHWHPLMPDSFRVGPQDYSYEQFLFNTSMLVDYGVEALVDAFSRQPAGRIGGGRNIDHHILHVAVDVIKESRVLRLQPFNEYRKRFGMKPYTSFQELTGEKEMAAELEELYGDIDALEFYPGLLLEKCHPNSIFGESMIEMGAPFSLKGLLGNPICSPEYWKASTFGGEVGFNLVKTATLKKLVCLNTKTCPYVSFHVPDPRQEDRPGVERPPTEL
Kind of assay: Inhibition of ovine COX1 assessed as inhibition of PGF2alpha production from PGH2 preincubated for 5 mins before arachidonic acid addition measured after 2 mins by enzyme immunoassay. An outline of the steps:
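Ovine COX-1 from a COX-1/COX-2 inhibitor screening kit, in 0.1 M Tris-HCl pH 8.0. Enzyme was incubated with inhibitor for 5 min at 37 °C. Arachidonic acid (100 µM solution) was then added, and the reaction was stopped with 1 M HCl after 2 min. Prostaglandins were quantified by competitive acetylcholinesterase-tracer EIA read at 410 nm.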

The test system of assay [2] is Mus musculus. Kind of assay: Analgesic activity in ip dosed albino Swiss mouse assessed as licking or blowing latency time measured 60 mins post dose by hot plate method. It is filed as functional. The settings on record: 1 h.
For assay [3], the system named is Rattus norvegicus. Briefly: Antiinflammatory activity in ip dosed Sprague-Dawley rat assessed as inhibition of carrageenan-induced paw edema measured 2 hrs post dose by displacement plethysmometer analysis. Type of assay: functional.

Structures are written as SMILES.

On to `COc1ccc(CN2C(=O)c3cccc4cccc(c34)C2=O)cc1`, for which the IC50 in assay [1] is greater than 100 µM. In addition, the ED50 turned out to be 119 mg/kg in assay [2] and 129 mg/kg in assay [3].
The like results for `COc1ccc(CN2C(=O)c3ccccc3C2=O)cc1` were, in that order, 110 µM, 107 mg/kg and 162 mg/kg.
With `COc1cc(CN2C(=O)CCC2=O)cc(OC)c1OC`, the IC50 in assay [1] was greater than 100 µM. In addition, the ED50 amounted to 95 mg/kg in assay [2] and 180 mg/kg in assay [3].
Regarding `COc1ccc(CN2C(=O)CCC2=O)cc1`, the IC50 in assay [1] is greater than 100 µM.
For `O=C1CCC(=O)N1Cc1ccc(F)cc1`, the IC50 in assay [1] is greater than 100 µM.
`COc1cc(CN2C(=O)C3CC=CCC3C2=O)cc(OC)c1OC` (configuration not stated): the IC50 in assay [1] was greater than 100 µM. For the same compound, the figures for the ED50 in assay [2] and in assay [3] were 125 mg/kg and 171 mg/kg, respectively.
Take `COc1ccc(CN2C(=O)C3CC=CCC3C2=O)cc1` (configuration not stated): in assay [1], the half-inhibitory concentration (IC50) is greater than 100 µM.
Turning to `O=C1C2CC=CCC2C(=O)N1Cc1ccc(F)cc1` (configuration not stated), the IC50 in assay [1] was greater than 100 µM.
Regarding `COc1cc(CN2C(=O)c3ccccc3C2=O)cc(OC)c1OC`, the IC50 in assay [1] is greater than 100 µM. For the same compound, the ED50 came out at 110 mg/kg in assay [2] and 149 mg/kg in assay [3].
`O=C1c2ccccc2C(=O)N1Cc1ccc(F)cc1`: in assay [1], the concentration for half-maximal inhibition (IC50) was 116 µM. In addition, the ED50 in assay [2] stood at 90 mg/kg; in assay [3], 170 mg/kg.
In the case of `COc1cc(CN2C(=O)c3ccc(C)cc3C2=O)cc(OC)c1OC`, the IC50 in assay [1] is greater than 100 µM. Also, the ED50 in assay [3] is 130 mg/kg.
For the compound `COc1ccc(CN2C(=O)c3ccc(C)cc3C2=O)cc1`, in assay [1], the IC50 is greater than 100 µM. For the same compound, the ED50 in assay [2] amounted to 80.5 mg/kg; in assay [3], 153 mg/kg.
For `Cc1ccc2c(c1)C(=O)N(Cc1ccc(F)cc1)C2=O` the same measures were greater than 100 µM, 97 mg/kg and 172 mg/kg.
As for `COc1cc(CN2C(=O)c3ccc(C(C)(C)C)cc3C2=O)cc(OC)c1OC`, the IC50 in assay [1] is greater than 100 µM. Besides, the ED50 in assay [2] was determined as 79.3 mg/kg; in assay [3], 147 mg/kg.
Take `COc1ccc(CN2C(=O)c3ccc(C(C)(C)C)cc3C2=O)cc1`: the IC50 in assay [1] was greater than 100 µM. Further, the ED50 in assay [2] was found to be 96.1 mg/kg; in assay [3], 137 mg/kg.
For `CC(C)(C)c1ccc2c(c1)C(=O)N(Cc1ccc(F)cc1)C2=O`, the IC50 in assay [1] is greater than 100 µM.
Consider `COc1cc(CN2C(=O)c3ccc([N+](=O)[O-])cc3C2=O)cc(OC)c1OC`, for which the IC50 in assay [1] came out at 120 µM. The results for the ED50 in assay [2] and in assay [3] were 27.6 mg/kg and 54 mg/kg, respectively.
Regarding `COc1ccc(CN2C(=O)c3ccc([N+](=O)[O-])cc3C2=O)cc1`, in assay [1], the IC50 worked out at 119 µM. In addition, the ED50 in assay [2] was 17 mg/kg; in assay [3], 68 mg/kg.
`O=C1c2ccc([N+](=O)[O-])cc2C(=O)N1Cc1ccc(F)cc1`: in assay [1], the IC50 is greater than 100 µM. The figures for the ED50 in assay [2] and in assay [3] were 35 mg/kg and 127 mg/kg, respectively.
Take `COc1cc(CN2C(=O)c3cc(Cl)c(Cl)cc3C2=O)cc(OC)c1OC`: the IC50 in assay [1] is 120 µM. The ED50 turned out to be 57.4 mg/kg in assay [2] and 67 mg/kg in assay [3].
Consider `COc1ccc(CN2C(=O)c3cc(Cl)c(Cl)cc3C2=O)cc1`, for which, in assay [1], the IC50 is 131 µM. Moreover, the ED50 in assay [2] stood at 51.2 mg/kg; in assay [3], 75 mg/kg.
For the compound `O=C1c2cc(Cl)c(Cl)cc2C(=O)N1Cc1ccc(F)cc1`, the IC50 in assay [1] is greater than 100 µM.
Turning to `COc1cc(CN2C(=O)c3c(Cl)c(Cl)c(Cl)c(Cl)c3C2=O)cc(OC)c1OC`, the 50% inhibitory concentration (IC50) in assay [1] is greater than 100 µM. The ED50 in assay [2] stood at 54.7 mg/kg; in assay [3], 144 mg/kg.
In the case of `COc1ccc(CN2C(=O)c3c(Cl)c(Cl)c(Cl)c(Cl)c3C2=O)cc1`, the IC50 in assay [1] is greater than 100 µM. In addition, the ED50 in assay [2] was 52.9 mg/kg; in assay [3], 103 mg/kg.
In the case of `O=C1c2c(Cl)c(Cl)c(Cl)c(Cl)c2C(=O)N1Cc1ccc(F)cc1`, the IC50 in assay [1] was greater than 100 µM.
In the case of `COc1cc(CN2C(=O)c3nccnc3C2=O)cc(OC)c1OC`, the IC50 in assay [1] was greater than 100 µM. Further, the ED50 in assay [2] was 40.5 mg/kg; in assay [3] it was 119 mg/kg.
For the compound `O=C1c2nccnc2C(=O)N1Cc1ccc(F)cc1`, the IC50 in assay [1] is greater than 100 µM.
For `COc1cc(CN2C(=O)c3cccc4cccc(c34)C2=O)cc(OC)c1OC`, in assay [1], the IC50 was greater than 100 µM. Also, the ED50 in assay [2] stood at 88 mg/kg; in assay [3] it was 115 mg/kg.
`O=C1c2cccc3cccc(c23)C(=O)N1Cc1ccc(F)cc1`: in assay [1], the IC50 is greater than 100 µM.
For the compound `COc1ccc(CN2C(=O)c3nccnc3C2=O)cc1`, the IC50 in assay [1] was determined as 117 µM. In addition, the ED50 stood at 106 mg/kg in assay [2] and 159 mg/kg in assay [3].
As for `Cc1ccc(-c2cc(C(F)(F)F)nn2-c2ccc(S(N)(=O)=O)cc2)cc1` [CELECOXIB], the ED50 in assay [2] came to 71 mg/kg.
